Results on twelve compounds are retold here after ChEMBL document CHEMBL1122035, “Preparation and evaluation of 2-substituted anthraquinones based on the anthracyclines” (1982).

Assay [1] deals with Nucleic Acid. Nature of the assay: DNA binding property and activity expressed as K. In kind it is nucleic-acid assay. In outline: (§1)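 Absorbance read at the unbound-drug λmax after 5-min equilibration, against a buffer blank. K and n were obtained by nonlinear regression of absorbance against cumulative DNA volume, using a one- or two-site model.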
For assay [2], the system named is Nucleic Acid. Nature of the assay: DNA binding property and activity expressed as Kn. Type of assay: nucleic-acid assay. Summed up:
as §1

Assay [3] deals with Mus musculus. The assay is described as follows: In vivo antitumor activity against P-388 leukemia in mice at the dose of 50 mg/kg. In kind it is functional. Summed up:
(§2)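 P-388 leukemia in mice; compounds given as hydrochloride salts. Screening was done by the NCI Drug Research and Development Program. Result expressed as T/C (%).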

In assay [4] the test system is Mus musculus. The assay is described as follows: In vivo antitumor activity against P-388 leukemia in mice at the dose of 200 mg/kg. In kind it is functional. Summed up:
as §2

In assay [5] the test system is Mus musculus. Nature of the assay: In vivo antitumor activity against P-388 leukemia in mice at the dose of 100 mg/kg. In kind it is functional. In outline:
as §2

Assay [6] relates to Mus musculus. Nature of the assay: In vivo antitumor activity against P-388 leukemia in mice at the dose of 40 mg/kg. In kind it is functional. In outline:
as §2

The subject of assay [7] is Mus musculus. Nature of the assay: In vivo antitumor activity against P-388 leukemia in mice at the dose of 5 mg/kg. Type of assay: functional. In outline: as §2

`CN(C)CCCNC(=O)c1ccc2c(c1O)C(=O)c1ccccc1C2=O.Cl` returned a K in assay [1] of 78000 M⁻¹. The same compound had a Kn in assay [2] of 9400 M⁻¹. The compound also had a T/C in assay [3] of 118%.

As to `CCN(CC)CCNC(=O)c1ccc2c(c1)C(=O)c1ccccc1C2=O.Cl`, the T/C in assay [4] was 119%.

In turn, `CN(C)CCNC(=O)Cc1cc(O)c2c(c1O)C(=O)c1ccccc1C2=O.Cl` registered a K in assay [1] of 289000 M⁻¹. The Kn in assay [2] is 75000 M⁻¹. The compound further showed a T/C in assay [5] of 118%.

In assay [1], `CN(C)CCCNC(=O)c1ccc2c(c1)C(=O)c1ccccc1C2=O.Cl` yielded a K of 59000 M⁻¹. Moreover, in assay [2], the Kn came to 11000 M⁻¹. The compound further came in with a T/C in assay [4] of 115%.

In turn, `CCN(CC)CCNC(=O)c1ccc2c(c1O)C(=O)c1ccccc1C2=O` registered a K in assay [1] of 46000 M⁻¹. In assay [2], this compound had a Kn of 9100 M⁻¹.

`CCN(CC)CCCNC(=O)Cc1cc(O)c2c(c1O)C(=O)c1ccccc1C2=O.Cl`: the K in assay [1] was 127000 M⁻¹. The compound further gave a Kn in assay [2] of 29000 M⁻¹. In addition, the T/C in assay [3] is 108%.

Regarding `CCN(CC)CCCC(C)NC(=O)Cc1cc(O)c2c(c1O)C(=O)c1ccccc1C2=O.Cl` (stereo not given), the K in assay [1] came to 308000 M⁻¹. The same compound registered a Kn in assay [2] of 49000 M⁻¹. This compound also displayed a T/C in assay [6] of 125%.

Regarding `CCN(CC)CCNC(=O)Cc1cc(O)c2c(c1O)C(=O)c1ccccc1C2=O.Cl`, the K in assay [1] turned out to be 529000 M⁻¹. The Kn in assay [2] is 100000 M⁻¹. The same compound yielded a T/C in assay [5] of 106%.

For `CN(C)CCCNC(=O)Cc1cc(O)c2c(c1O)C(=O)c1ccccc1C2=O.Cl`, the K in assay [1] was determined as 259000 M⁻¹. This compound also had a Kn in assay [2] of 65000 M⁻¹. In assay [3], this compound displayed a T/C of 106%.

In turn, `CCN(CC)CCCC(C)NC(=O)c1ccc2c(c1O)C(=O)c1ccccc1C2=O.Cl` (stereo not given) yielded a K in assay [1] of 78000 M⁻¹. In assay [2], this compound gave a Kn of 10100 M⁻¹. The T/C in assay [7] was determined as 106%.

For `CCN(CC)CCCC(C)NC(=O)c1ccc2c(c1)C(=O)c1ccccc1C2=O.Cl` (stereo not given), the T/C in assay [4] turned out to be 127%.

In turn, `CCN(CC)CCCNC(=O)c1ccc2c(c1O)C(=O)c1ccccc1C2=O` had a K in assay [1] of 92000 M⁻¹. The compound also displayed a Kn in assay [2] of 12900 M⁻¹.
